Test results reported in article PMC10318414 (RSC Advances, 2023).
*1 amine or outer side, *2 acyl side, *3 side chain or, on linkers, in order; H or OH if unused. Where a SMILES comes first, the peptide text is derived from it. Bridges are numbered along the chain shown (N, C = ends). Biphenyl(4,4'-CH2)2 = c1cc(-c2ccc(C[*:2])cc2)ccc1C[*:1]; mXylylene = c1cc(C[*:1])cc(C[*:2])c1; oXylylene = c1ccc(C[*:2])c(C[*:1])c1; pXylylene = c1cc(C[*:2])ccc1C[*:1]

What was measured:
glioma cell line (U87) = assay: CCK8 cell proliferation assay, U87; format: cell-based, human; conditions: read-out: IC50 (μM) U87; CCK8, 48 h peptide treatment, 0.78–25 μM, OD 450 nm
Procedure, shortened: (§1)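 Cells kept in DMEM with 10% FBS and 1% penicillin-streptomycin at 37 °C, 5% CO2. Seeded at 3 × 10^3 cells/well and grown for 24 h. Treated with or without peptide (0.78, 1.56, 3.125, 6.25, 12.5, 25 μM) for 48 h. Medium then switched to serum-free; CCK-8 added 10 μL/well for 1 h at 37 °C. OD read at 450 nm; IC50 obtained by curve fitting.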

[1] = tested on: human breast cancer cell line (MCF-7); assay: CCK8 cell proliferation assay, MCF-7; format: cell-based; conditions: read-out: IC50 (μM) MCF-7; CCK8, 48 h peptide treatment, 0.78–25 μM, OD 450 nm
Procedure, shortened: as §1

[2] = tested on: human colon cancer cell line (HCT116); assay: CCK8 cell proliferation assay, HCT116; format: cell-based; conditions: read-out: IC50 (μM) HCT116; CCK8, 48 h peptide treatment, 0.78–25 μM, OD 450 nm
Procedure, shortened: as §1

MCF-7 cells [3] = assay: In vitro transwell migration assay; format: cell-based, human; conditions: MCF-7, transwell 8 μm pore, 48 h, compared with control group, n = 3
MCF-7 cells [4] = assay: Annexin V-FITC/PI apoptosis assay by flow cytometry; format: cell-based, human; conditions: MCF-7, 10 μM peptide
MCF-7 cells [5] = assay: Calcein-AM/PI cell viability staining; format: cell-based, human; conditions: MCF-7, 10 μM peptide, 24 hours
Procedure, shortened: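 MCF-7 seeded at 5 × 10^3 cells/well and held at 37 °C for 24 h. Peptide added at a final 10 μM for another 24 h. Cells stained with a PBS working solution of calcein-AM (2 μM) and PI (4.5 μM) at 37 °C for 15 min. Live/dead fluorescence imaged on a high-content screening system.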

Q: Which results are given for `CC(C)C[C@H](NC(=O)[C@H](CC(C)C)NC(=O)[C@H](CC(=O)O)NC(=O)[C@H](CCCCN)NC(=O)[C@H](Cc1ccccc1)NC(=O)CN)C(=O)N[C@@H](CCCCN)C(=O)NCC(=O)N[C@@H](C)C(=O)N[C@@H](C)C(=O)N[C@@H](CCCCN)C(=O)N[C@H]1CSCc2cccc(c2)CSC[C@@H](C(=O)N[C@H](C(=O)N[C@@H](CC(C)C)C(=O)N[C@@H](Cc2ccccc2)C(N)=O)C(C)C)NC(=O)[C@H](CCCCN)NC(=O)[C@H](C(C)C)NC(=O)[C@H](CC(C)C)NC1=O` [Peptide A8-3-m] (H-GFKDLLKGAAKCLVKCVLF-NH2; linker 12-16 via mXylylene)?
A: IC50 (glioma cell line (U87)): 8.69 µM; IC50 [1]: 7.8 µM; IC50 [2]: 9.21 µM

Q: How did the IC50 (glioma cell line (U87)) turn out when `CC(C)C[C@H](NC(=O)[C@H](CC(C)C)NC(=O)[C@H](CC(=O)O)NC(=O)[C@H](CCCCN)NC(=O)[C@H](Cc1ccccc1)NC(=O)CN)C(=O)N[C@@H](CCCCN)C(=O)NCC(=O)N[C@@H](C)C(=O)N[C@@H](C)C(=O)N[C@@H](CCCCN)C(=O)N[C@H]1CSCc2ccccc2CSC[C@@H](C(=O)N[C@H](C(=O)N[C@@H](CC(C)C)C(=O)N[C@@H](Cc2ccccc2)C(N)=O)C(C)C)NC(=O)[C@H](CCCCN)NC(=O)[C@H](C(C)C)NC(=O)[C@H](CC(C)C)NC1=O` [Peptide A8-3-o] (H-GFKDLLKGAAKCLVKCVLF-NH2; linker 12-16 via oXylylene) was run?
A: 9.28 µM

Q: And the IC50 [1]?
A: 6.03 µM

Q: What about the IC50 [2] of the same compound?
A: 7.68 µM

Q: What does the source list for `CC(C)C[C@H](NC(=O)[C@H](CC(C)C)NC(=O)[C@H](CC(=O)O)NC(=O)[C@H](CCCCN)NC(=O)[C@H](Cc1ccccc1)NC(=O)CN)C(=O)N[C@@H](CCCCN)C(=O)NCC(=O)N[C@@H](C)C(=O)N[C@@H](C)C(=O)N[C@@H](CCCCN)C(=O)N[C@H]1CSCc2ccc(cc2)CSC[C@@H](C(=O)N[C@H](C(=O)N[C@@H](CC(C)C)C(=O)N[C@@H](Cc2ccccc2)C(N)=O)C(C)C)NC(=O)[C@H](CCCCN)NC(=O)[C@H](C(C)C)NC(=O)[C@H](CC(C)C)NC1=O` [Peptide A8-3-p] (H-GFKDLLKGAAKCLVKCVLF-NH2; linker 12-16 via pXylylene)?
A: IC50 (glioma cell line (U87)): 14.4 µM; IC50 [1]: 11.7 µM; IC50 [2]: 11.2 µM

Q: Which “Migration through the polycarbonate membrane” value (MCF-7 cells [3]) does the source give for `CC(C)C[C@@H]1NC(=O)[C@H](C)NC(=O)[C@H](CCCCN)NC(=O)[C@H](C)NC(=O)[C@@H](NC(=O)CNC(=O)[C@H](CCCCN)NC(=O)[C@H](CC(C)C)NC(=O)[C@H](CC(C)C)NC(=O)[C@H](CC(=O)O)NC(=O)[C@H](CCCCN)NC(=O)[C@H](Cc2ccccc2)NC(=O)CN)CSCc2ccc(cc2)-c2ccc(cc2)CSC[C@@H](C(=O)N[C@H](C(=O)N[C@@H](CC(C)C)C(=O)N[C@@H](Cc2ccccc2)C(N)=O)C(C)C)NC(=O)[C@H](CCCCN)NC(=O)[C@H](C(C)C)NC1=O` [Peptide A8-4-Dp] (H-GFKDLLKGCAKALVKCVLF-NH2; linker 9-16 via Biphenyl(4,4'-CH2)2) here?
A: rarely migrated

Q: And the “Number of apoptotic cells versus Ascaphin-8 and normal medium” value (MCF-7 cells [4])?
A: significantly higher

Q: And the IC50 (glioma cell line (U87))?
A: 3.63 µM

Q: What about the “Calcein-AM/PI fluorescence of cells” value (MCF-7 cells [5]) of the same compound?
A: a large amount of red fluorescence

Q: And the IC50 [1]?
A: 2.99 µM

Q: And the IC50 [2]?
A: 3.03 µM
